Values after ≈ are worked out from the molar mass of the structure shown.
How the values were obtained:
LAC yceI::Tn strain = assay: Selection of spontaneous resistant mutants, frequency; type: cell-based, Staphylococcus aureus
LAC yceI::Tn azoR4 = assay: MIC; type: cell-based, Staphylococcus aureus; settings: genotype yceI::Tn azoR4
[1] = system: S. aureus LAC yceI::Tn pLL39_yceI1; assay: MIC; type: cell-based, Staphylococcus aureus; settings: genotype yceI::Tn pLL39_yceI1, LAC background
[2] = system: S. aureus LAC yceI::Tn pLL39_yceI; assay: MIC; type: cell-based, Staphylococcus aureus; settings: genotype yceI::Tn pLL39_yceI, LAC background
LAC yceI::Tn azoR1 = assay: MIC; type: cell-based, Staphylococcus aureus
Method in brief: (§1)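 Overnight cultures were grown in 5 mL Mueller-Hinton at 37 °C with shaking at 200 rpm. They were diluted 1/1000 into 96-well plates holding serial dilutions of test compound in Mueller-Hinton broth. Plates were sealed against drying and incubated statically at 37 °C for 18 h before reading. All strains are isogenic and in the LAC background.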

LAC yceI::Tn azoR4 pCM28 = assay: MIC; type: cell-based, Staphylococcus aureus
Method in brief: as §1

VRSA strains = assay: MIC versus VRSA clinical isolates; type: cell-based, Staphylococcus aureus; settings: five clinical isolates of VRSA
LAC yceI::Tn azoR3 pCM28 = assay: MIC; type: cell-based, Staphylococcus aureus
Method in brief: as §1

[3] = system: S. aureus LAC yceI::Tn pLL39_yceI2; assay: MIC; type: cell-based, Staphylococcus aureus; settings: genotype yceI::Tn pLL39_yceI2, LAC background
[4] = system: S. aureus LAC yceI::Tn pLL39_yceI3; assay: MIC; type: cell-based, Staphylococcus aureus; settings: genotype yceI::Tn pLL39_yceI3, LAC background
MRSA culture = assay: Time-kill curve; type: cell-based, Staphylococcus aureus
LAC yceI::Tn pCM28 = assay: MIC; type: cell-based, Staphylococcus aureus
Method in brief: as §1

LAC = assay: MIC; type: cell-based, Staphylococcus aureus; settings: genotype LAC
Method in brief: as §1

[5] = system: S. aureus LAC pLL39_yceI3; assay: MIC; type: cell-based, Staphylococcus aureus; settings: genotype pLL39_yceI3, LAC background
[6] = Mouse pharmacokinetic study; type: in vivo; settings: CD-1 mice, oral 25 mg/kg, 0.5-5 h
Method in brief: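 Two female CD-1 mice received one oral 25 mg/kg dose in 20% DMA/80% PEG300. K2EDTA blood was taken pre-dose and at 0.5, 1, 3 and 5 h, and plasma was stored at −80 °C. Samples were precipitated with acetonitrile/methanol containing a verapamil internal standard and analysed by LC-MS/MS in MRM positive mode. Standard curves were made in CD-1 plasma, and QCs had to fall within 20% of nominal.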

[7] = system: S. aureus LAC yceI::Tn pLL39; assay: MIC; type: cell-based, Staphylococcus aureus; settings: genotype yceI::Tn pLL39, LAC background
S. aureus (ATCC 43300) = assay: Nitric oxide release assay, DAF-FM diacetate; type: cell-based, Staphylococcus aureus; settings: 100 μM, over 2 h; positive control DEA-NONOate
Method in brief: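 ATCC 43300 in Mueller-Hinton medium at OD600 0.2 was loaded with 10 μM DAF-FM diacetate for 30 min in the dark. Cells were then exposed to 100 μM test compound or 100 μM DEA-NONOate for 120 min. Controls were medium alone, bacteria alone, and bacteria with dye. Fluorescence (ex 495/em 515 nm) was read in triplicate.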

[8] = system: JSF-3151–resistant strains; assay: MIC versus JSF-3151-resistant strains compared to the parental strain; type: cell-based, Staphylococcus aureus; settings: yceI promoter mutants versus parent
LAC yceI::Tn = assay: MIC; type: cell-based, Staphylococcus aureus; settings: genotype yceI::Tn, LAC background
Method in brief: as §1

[9] = system: LAC yceI::Tn azoR3 pCM28_azoR; assay: MIC; type: cell-based, Staphylococcus aureus
Method in brief: as §1

[10] = system: S. aureus LAC pLL39_yceI1; assay: MIC; type: cell-based, Staphylococcus aureus; settings: genotype pLL39_yceI1, LAC background
LAC yceI::Tn azoR2 pCM28 = assay: MIC; type: cell-based, Staphylococcus aureus
Method in brief: as §1

[11] = system: LAC yceI::Tn azoR4 pCM28_azoR; assay: MIC; type: cell-based, Staphylococcus aureus
Method in brief: as §1

S. aureus LAC pLL39_yceI = assay: MIC; type: cell-based, Staphylococcus aureus; settings: genotype pLL39_yceI, LAC background
MRSA COL strain = assay: Mouse peritonitis-sepsis model; type: in vivo, Staphylococcus aureus; settings: single dose 24 mg/kg intraperitoneal, 1 h post-infection
[12] = system: S. aureus LAC pLL39_yceI2; assay: MIC; type: cell-based, Staphylococcus aureus; settings: genotype pLL39_yceI2, LAC background
VISA strains = assay: MIC versus VISA clinical isolates; type: cell-based, Staphylococcus aureus; settings: six clinical isolates of VISA
LAC pEPSA5 = assay: MIC; type: cell-based, Staphylococcus aureus
Method in brief: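 LAC strains carried empty pEPSA5 or pEPSA5_yceI (yceI under a xylose-inducible promoter). They were grown overnight with or without xylose induction; for the azoR overexpression set, pEPSA strains were cultured with 1% xylose. The 1/1000 inoculum went into Mueller-Hinton broth with serial compound dilutions, incubated statically at 37 °C for 18 h. Values represent three independent experiments.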

[13] = system: LAC yceI::Tn azoR2 pCM28_azoR; assay: MIC; type: cell-based, Staphylococcus aureus
Method in brief: as §1

S. aureus LAC pLL39 = assay: MIC; type: cell-based, Staphylococcus aureus; settings: genotype pLL39, LAC background

With `O=C(Nc1cc(Cl)cc2cccnc12)c1ccc([N+](=O)[O-])s1` [JSF-3151] the “frequency of heritable resistance” value (LAC yceI::Tn strain) was “approximately 3 x 10^−8”, the MIC (LAC yceI::Tn azoR4) was 25 µg/mL (≈ 74.9 µM) and the MIC [1] was 50 µg/mL (≈ 150 µM). For the same compound, the MIC [2] was 1.6 µg/mL (≈ 4.79 µM), the “MIC shift versus yceI::Tn parental strain” value (LAC yceI::Tn azoR1; azoR1 (Trp100stop)) was 15 fold and the MIC (LAC yceI::Tn azoR1; genotype yceI::Tn azoR1) was 12 µg/mL (≈ 36 µM). The MIC (LAC yceI::Tn azoR4 pCM28) was 25 µg/mL (≈ 74.9 µM), the “MIC versus VRSA compared to MRSA” value (VRSA strains) was “even greater potency” and the MIC (LAC yceI::Tn azoR3 pCM28) was over 50 µg/mL. The MIC [3] was 50 µg/mL (≈ 150 µM), the MIC [4] was 50 µg/mL (≈ 150 µM) and the “time to sterilize a MRSA culture” value (MRSA culture; 1x MIC) was at most 4 h. For the same compound, the “speed of sterilization relative to vancomycin” value (MRSA culture; both at 1x MIC) was “more than six times faster than vancomycin”, the MIC (LAC yceI::Tn pCM28) was 0.78 µg/mL (≈ 2.34 µM) and the MIC (LAC) was 1.5 µg/mL (≈ 4.49 µM). The “half-life t1/2 in mouse liver microsomes” value was 1.46 min, the MIC [5] was 50 µg/mL (≈ 150 µM) and the “mouse plasma level relative to MIC” value [6] was “inability to reach the MIC over a 5 h time period”. The MIC [7] was 0.78 µg/mL (≈ 2.34 µM), the “intrabacterial NO• release (DAF-FM)” value (S. aureus (ATCC 43300)) was “neither DAF-FM (over 2 h) nor the Griess reagent (over 48 h) evidenced NO• production” and the “loss of susceptibility of three representative mutants” value [8] was over 16 fold. It also gave an MIC (LAC yceI::Tn) of 0.78 µg/mL (≈ 2.34 µM), an MIC [9] of 1.5 µg/mL (≈ 4.49 µM) and an MIC [10] of 50 µg/mL (≈ 150 µM). It also gave an MIC (LAC yceI::Tn azoR2 pCM28) of 25 µg/mL (≈ 74.9 µM), an MIC [11] of 1.5 µg/mL (≈ 4.49 µM) and an MIC (S. aureus LAC pLL39_yceI) of 6.2 µg/mL (≈ 18.6 µM). For the same compound, the “mice surviving 3 d post-administration” value (MRSA COL strain) was 2 out of 12, the “survival 3 d post-administration” value (MRSA COL strain) was 16.7% and the MIC [12] was 50 µg/mL (≈ 150 µM). For the same compound, the “MIC versus VISA compared to MRSA” value (VISA strains) was “even greater potency”, the MIC (LAC pEPSA5; LAC pEPSA5, cultured with 1% xylose (Table 6)) was 1.5 µg/mL (≈ 4.49 µM) and the MIC (LAC pEPSA5; LAC pEPSA5, growth with xylose +) was 0.78 µg/mL. It also gave an MIC (LAC pEPSA5; LAC pEPSA5, growth with xylose −) of 0.78 µg/mL (≈ 2.34 µM), an MIC [13] of 1.5 µg/mL (≈ 4.49 µM) and an MIC (S. aureus LAC pLL39) of 6.2 µg/mL (≈ 18.6 µM).

Reference: publication PMC8591627 (ACS infectious diseases, 2021)
